What all share (type): functional
Test [1] in a line: The minimum inhibitory concentration was measured on E6SM cells against Herpes simplex virus type 1 (McIntyre strain). The settings on record: Human alphaherpesvirus 1. Put shortly:
(§1)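 Antiviral endpoint was the concentration reducing virus-induced cytopathicity by 50% in […] cell cultures. Values are means of two to six independent determinations.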

For test [2], the system named is Human alphaherpesvirus 3. Kind of test: The minimum inhibitory concentration was measured on HEL cells against TK-Varicella zoster virus (07/1 strain). Put shortly: (§2)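 Antiviral endpoint was the concentration reducing virus plaque formation by 50% in HEL cell cultures. Values are means of two to six independent determinations.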
For another test, the system named is Cytomegalovirus. Kind of test: The minimum inhibitory concentration was measured on HEL cells against Cytomegalovirus virus (Davis strain). The note with it: Human betaherpesvirus 5. Put shortly:
as §2

Test [3] relates to Human alphaherpesvirus 3. Kind of test: The minimum inhibitory concentration was measured on HEL cells against Varicella zoster virus (OKA strain). The settings on record: Human alphaherpesvirus 3, oka. In a few lines: as §2
In a further test the test system is E6SM. Kind of test: The minimum inhibitory concentration was measured on E6SM cells for morphological alteration. The settings on record: Homo sapiens. Put shortly:
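In uninfected E6SM cells, the value is the concentration giving a microscopically detectable change in normal cell morphology. Values are means of two to six independent determinations.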

For a further test, the system named is Human betaherpesvirus 5. Kind of test: The minimum inhibitory concentration was measured on HEL cells against Cytomegalovirus virus (AD-169 strain). Put shortly:
as §2

In test [4] the test system is Human alphaherpesvirus 1. Kind of test: The minimum inhibitory concentration was measured on E6SM cells against Herpes simplex virus type 1 (F strain). In a few lines:
as §1

The subject of test [5] is HEL. Kind of test: The […] was measured on HEL cells in cell growth. The settings on record: Homo sapiens.
Another test concerns Vaccinia virus. Kind of test: The minimum inhibitory concentration was measured on E6SM cells against Vaccinia virus. The note with it: Orthopoxvirus vaccinia. In a few lines: as §1
The subject of test [6] is Human alphaherpesvirus 3. Kind of test: The minimum inhibitory concentration was measured on HEL cells against TK-Varicella zoster virus (YS-R strain). The settings on record: Human alphaherpesvirus 3, ys-r. Put shortly: as §2
The subject of test [7] is Human alphaherpesvirus 1. Kind of test: The minimum inhibitory concentration was measured on E6SM cells against TK+/TK-Herpes simplex virus type 1 (VMW1837 strain). In a few lines: as §1
For test [8], the system named is Human alphaherpesvirus 3. Kind of test: The minimum inhibitory concentration was measured on HEL cells against Varicella zoster virus (YS strain). Put shortly: as §2
Test [9] in a line: The minimum inhibitory concentration was measured against Herpes simplex virus type 1 (KOS strain) on E6SM cells. The settings on record: Human alphaherpesvirus 1. In a few lines:
as §1

The test system of test [10] is Human alphaherpesvirus 1. Kind of test: The minimum inhibitory concentration was measured on E6SM cells against TK-Herpes simplex virus type 1 (B2006 strain). In a few lines:
as §1

Test [11] deals with HEL. Kind of test: The minimum inhibitory concentration was measured on HEL cells against Cytomegalovirus virus (Davis strain); (<400>100). The note with it: Homo sapiens. In a few lines: as §2
Test [12] deals with HEL. Kind of test: The minimum inhibitory concentration was measured on HEL cells against TK-Varicella zoster virus (YS-R strain); (<400>100). The note with it: Homo sapiens. Put shortly: as §2
The subject of test [13] is HEL. Kind of test: The minimum inhibitory concentration was measured on HEL cells against Cytomegalovirus virus (AD-169 strain); (<400>100). The note with it: Homo sapiens. In a few lines:
as §2

Values after ≈ are worked out from the molar mass of the structure shown. Some results are limits rather than exact numbers.

With `Cc1cnc2nc3c(c(O)n12)NCN3COCCO`, the MIC was 0.5 µg/mL (≈ 1.88 µM) in test [1]; over 50 µg/mL in the test on Human alphaherpesvirus 3 [2]; over 50 µg/mL against Cytomegalovirus; over 50 µg/mL in the test on Human alphaherpesvirus 3 [3]; over 100 µg/mL with E6SM; over 50 µg/mL against Human betaherpesvirus 5. Moreover, the MIC is 0.1 µg/mL (≈ 0.377 µM) in the test with Human alphaherpesvirus 1 [4]; over 200 µg/mL in the test on HEL [5]; over 150 µg/mL in the test with Vaccinia virus; over 50 µg/mL with Human alphaherpesvirus 3 [6]; over 120 µg/mL in the test with Human alphaherpesvirus 1 [7]; over 50 µg/mL against Human alphaherpesvirus 3 [8]. The MIC in test [9] is 2.1 µg/mL (≈ 7.92 µM); against Human alphaherpesvirus 1 [10] it was over 50 µg/mL.

As for `NC(=O)c1ncn([C@@H]2O[C@H](CO)[C@@H](O)[C@H]2O)n1` [RIBAVIRIN], the MIC was 16 µg/mL (≈ 65.5 µM) in test [1]; 400 µg/mL (≈ 1640 µM) in the test with E6SM; 23 µg/mL (≈ 94.2 µM) in the test with Human alphaherpesvirus 1 [4]; 28 µg/mL (≈ 115 µM) with Vaccinia virus; 115 µg/mL (≈ 471 µM) against Human alphaherpesvirus 1 [7]; 46 µg/mL (≈ 188 µM) in test [9]. In the test with Human alphaherpesvirus 1 [10], this molecule yielded an MIC of 53 µg/mL (≈ 217 µM).

With `OCCOCN1CNc2c1nc1nc(-c3ccc(-c4ccccc4)cc3)cn1c2O`, the MIC in [1] was 0.7 µg/mL (≈ 1.74 µM); in the test with Human alphaherpesvirus 3 [2], 100 µg/mL (≈ 248 µM); against Human alphaherpesvirus 3 [3] it was 65 µg/mL (≈ 161 µM); in the test with E6SM it was at least 70 µg/mL; against HEL [11] it was over 100 µg/mL; in the test with HEL [12], over 100 µg/mL. In addition, the MIC is 2 µg/mL (≈ 4.96 µM) with Human alphaherpesvirus 1 [4]; over 200 µg/mL in the test with HEL [5]; over 70 µg/mL in the test on Vaccinia virus; over 100 µg/mL against HEL [13]; over 55 µg/mL against Human alphaherpesvirus 1 [7]; 40 µg/mL (≈ 99.1 µM) against Human alphaherpesvirus 3 [8]. This molecule returned an MIC in test [9] of 1.3 µg/mL (≈ 3.22 µM).

With `OCCOCN1CNc2c1nc1nc(-c3ccccc3)cn1c2O`, the MIC in test [1] is 0.2 µg/mL (≈ 0.611 µM); with Human alphaherpesvirus 3 [2], 67 µg/mL (≈ 205 µM); against Cytomegalovirus, 166 µg/mL (≈ 507 µM); in the test with Human alphaherpesvirus 3 [3] it was 1.3 µg/mL (≈ 3.97 µM); in the test on E6SM, over 100 µg/mL; with Human alphaherpesvirus 1 [4], 0.7 µg/mL (≈ 2.14 µM). Also, the MIC is 45 µg/mL (≈ 137 µM) in the test with HEL [5]; over 100 µg/mL in the test on Vaccinia virus; 67 µg/mL (≈ 205 µM) against Human alphaherpesvirus 3 [6]; over 100 µg/mL in the test on HEL [13]; over 70 µg/mL in the test with Human alphaherpesvirus 1 [7]; 1.4 µg/mL (≈ 4.28 µM) against Human alphaherpesvirus 3 [8]. Besides, the MIC in test [9] worked out at 0.4 µg/mL (≈ 1.22 µM).

Regarding `O=c1[nH]c(=O)n([C@H]2C[C@H](O)[C@@H](CO)O2)cc1I` [IDOXURIDINE], the MIC was 4 µg/mL (≈ 11.3 µM) in test [1]; at least 400 µg/mL with E6SM; 7 µg/mL (≈ 19.8 µM) in the test on Human alphaherpesvirus 1 [4]; over 20 µg/mL against Vaccinia virus; 20 µg/mL (≈ 56.5 µM) against Human alphaherpesvirus 1 [7]; 20 µg/mL (≈ 56.5 µM) in test [9].

With `OCC(CO)OCN1CNc2c1nc1nc(-c3ccc(-c4ccccc4)cc3)cn1c2O`, the MIC in test [1] is 0.001 µg/mL (≈ 0.00231 µM); in the test on Human alphaherpesvirus 3 [2] it was 25 µg/mL (≈ 57.7 µM); with Cytomegalovirus, over 50 µg/mL; against Human alphaherpesvirus 3 [3] it was 10 µg/mL (≈ 23.1 µM); against E6SM, over 85 µg/mL; against Human betaherpesvirus 5, over 50 µg/mL. Also, the MIC against Human alphaherpesvirus 1 [4] was 0.01 µg/mL (≈ 0.0231 µM); in the test with HEL [5], over 200 µg/mL; against Vaccinia virus, over 70 µg/mL; with Human alphaherpesvirus 3 [6] it was 20 µg/mL (≈ 46.1 µM); in the test with Human alphaherpesvirus 1 [7], 2.7 µg/mL (≈ 6.23 µM); in the test with Human alphaherpesvirus 3 [8], over 50 µg/mL. In addition, the MIC in test [9] is 0.02 µg/mL (≈ 0.0461 µM); in the test with Human alphaherpesvirus 1 [10], over 60 µg/mL.

Regarding `Cc1cn2c(O)c3c(nc2n1)N(COC(CO)CO)CN3`, the MIC in test [1] was 0.02 µg/mL (≈ 0.0677 µM); against Human alphaherpesvirus 3 [2], 15 µg/mL (≈ 50.8 µM); in the test with Cytomegalovirus, over 50 µg/mL; against Human alphaherpesvirus 3 [3] it was 1 µg/mL (≈ 3.39 µM); against E6SM, over 175 µg/mL; in the test on Human betaherpesvirus 5, over 50 µg/mL. The MIC is 0.005 µg/mL (≈ 0.0169 µM) against Human alphaherpesvirus 1 [4]; over 200 µg/mL in the test on HEL [5]; over 175 µg/mL in the test on Vaccinia virus; 15 µg/mL (≈ 50.8 µM) against Human alphaherpesvirus 3 [6]; 1.6 µg/mL (≈ 5.42 µM) against Human alphaherpesvirus 1 [7]; 12 µg/mL (≈ 40.6 µM) in the test on Human alphaherpesvirus 3 [8]. Further, the MIC in [9] was found to be 0.015 µg/mL (≈ 0.0508 µM); against Human alphaherpesvirus 1 [10], 31 µg/mL (≈ 105 µM).

On to `O=c1[nH]c(=O)n([C@H]2C[C@H](O)[C@@H](CO)O2)cc1/C=C/Br` [BRIVUDINE], for which the MIC is 0.006 µg/mL (≈ 0.018 µM) in [1]; 17.5 µg/mL (≈ 52.5 µM) against Human alphaherpesvirus 3 [2]; over 20 µg/mL against Cytomegalovirus; 0.005 µg/mL (≈ 0.015 µM) with Human alphaherpesvirus 3 [3]; over 350 µg/mL against E6SM; over 20 µg/mL in the test on Human betaherpesvirus 5. The MIC with Human alphaherpesvirus 1 [4] was determined as 0.005 µg/mL (≈ 0.015 µM); in the test on HEL [5], 60 µg/mL (≈ 180 µM); in the test on Vaccinia virus, 0.22 µg/mL (≈ 0.66 µM); in the test on Human alphaherpesvirus 3 [6] it was 20 µg/mL (≈ 60 µM); in the test with Human alphaherpesvirus 1 [7] it was 52 µg/mL (≈ 156 µM); with Human alphaherpesvirus 3 [8], 0.003 µg/mL (≈ 0.00901 µM). Besides, the results for the MIC (in test [9]; against Human alphaherpesvirus 1 [10]) were 0.003 µg/mL (≈ 0.00901 µM) and 15 µg/mL (≈ 45 µM), respectively.

Values taken from ChEMBL document CHEMBL1127471, “Tricyclic analogues of acyclovir and ganciclovir. Influence of substituents in the heterocyclic moiety on the antiviral activity” (1994).
